Laboratory results taken from ChEMBL document CHEMBL4765230, “Discovery of Orally Efficacious Phosphoinositide 3-Kinase δ Inhibitors with Improved Metabolic Stability” (J Med Chem, 2016).

Legend:
[1] = Selectivity index, ratio of IC50 for inhibition of human full length PI3K p110gamma to IC50 for inhibition of human full length PI3K p110delta/p85alpha
[2] = AUC infinity in Lewis rat at 1 to 5 mg/kg, po administered as single dose; assay type: ADME, organism-based; settings: in vivo, dose 1-5 mg/kg
Outline: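 Female Lewis rats given a single oral dose of 1 or 5 mg/kg; plasma concentration–time profiles determined; mean ± SD, n = 3.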

[3] = Volume of distribution at steady state in Sprague-Dawley rat at 1 mg/kg, iv measured over 24 hrs by LC/MS/MS analysis; assay type: ADME, organism-based; settings: in vivo, read-out: Vdss
Outline: (§1)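 Single intravenous dose of 1 mg/kg. Vehicles: rats and dogs 5% ethanol/55% PEG 400/40% water; cynomolgus monkeys 5% ethanol/22% PEG 400/73% water; rhesus monkeys 5% ethanol/25% PEG 400/70% water. Plasma concentration–time data gave Vss and iv half-life. Reported as mean ± SD, n = 3.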

[4] = Volume of distribution at steady state in Beagle dog at 1 mg/kg, iv measured over 24 hrs by LC/MS/MS analysis; assay type: ADME, organism-based, Canis lupus familiaris; settings: in vivo, read-out: Vdss; outline: as §1
[5] = molecular target: T1, Phosphatidylinositol 4,5-bisphosphate 3-kinase catalytic subunit delta isoform (Homo sapiens) (UniProt O00329); settings: Blood, time 7.0 day
T1 sequence (whole entry): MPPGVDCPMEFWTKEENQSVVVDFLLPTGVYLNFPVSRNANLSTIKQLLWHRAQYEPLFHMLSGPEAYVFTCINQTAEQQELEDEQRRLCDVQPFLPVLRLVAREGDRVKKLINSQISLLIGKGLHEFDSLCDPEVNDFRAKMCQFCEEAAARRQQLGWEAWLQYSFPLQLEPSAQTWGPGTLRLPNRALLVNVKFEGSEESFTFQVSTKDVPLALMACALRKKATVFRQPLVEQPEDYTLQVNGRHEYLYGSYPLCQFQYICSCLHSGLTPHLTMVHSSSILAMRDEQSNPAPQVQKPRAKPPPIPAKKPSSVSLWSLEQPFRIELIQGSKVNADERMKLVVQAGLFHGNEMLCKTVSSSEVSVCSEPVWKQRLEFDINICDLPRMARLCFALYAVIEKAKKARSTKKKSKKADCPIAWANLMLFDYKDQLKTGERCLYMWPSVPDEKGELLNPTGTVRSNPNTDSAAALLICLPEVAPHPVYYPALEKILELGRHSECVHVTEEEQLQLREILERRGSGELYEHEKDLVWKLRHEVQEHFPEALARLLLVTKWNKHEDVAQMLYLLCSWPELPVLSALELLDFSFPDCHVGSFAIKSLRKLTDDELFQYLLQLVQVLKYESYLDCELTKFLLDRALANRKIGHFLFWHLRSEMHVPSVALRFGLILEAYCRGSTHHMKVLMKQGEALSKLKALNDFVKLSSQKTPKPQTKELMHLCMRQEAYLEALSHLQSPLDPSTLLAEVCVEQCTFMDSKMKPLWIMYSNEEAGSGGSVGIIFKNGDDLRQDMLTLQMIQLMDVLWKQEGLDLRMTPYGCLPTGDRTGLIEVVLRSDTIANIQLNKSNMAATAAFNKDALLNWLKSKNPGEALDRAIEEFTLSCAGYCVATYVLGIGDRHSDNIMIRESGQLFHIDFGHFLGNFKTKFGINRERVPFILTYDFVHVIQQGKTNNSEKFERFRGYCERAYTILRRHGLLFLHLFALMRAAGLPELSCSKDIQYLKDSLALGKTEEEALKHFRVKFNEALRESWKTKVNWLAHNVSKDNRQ

[6] = molecular target: Phosphatidylinositol 4,5-bisphosphate 3-kinase catalytic subunit alpha isoform (Mus musculus, UniProt P42337); assay: Inhibition of PI3K p110alpha in mouse embryonic fibroblast cells assessed as reduction in PDGF-induced AKT phosphorylation at S473 residue preincubated for 2 hrs followed by PDGF stimulation and measured after 10 mins; parameters: species or system MEF
Outline: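 MEFs grown overnight in DMEM/15% FBS, starved 2 h in 0.1% FBS, treated 2 h with compound at various concentrations, then stimulated with PDGF (10 ng/mL) 10 min at 37 °C. Lysates probed for total Akt and phospho-Akt S473 by capillary immunoassay; geometric mean, triplicate.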

[7] = test system: Rattus norvegicus; assay: Antiarthritic activity in Lewis rat model of Freund's incomplete adjuvant-induced arthritis assessed as reduction in ankle swelling at 3 mg/kg, po bid administered for 7 days at 12 hrs interval starting from day 10 to day 16 post-immunization by caliper method relative to control; assay type: functional; parameters: scale not given: the % may be the effect or the level left; settings: time 7 day
Outline: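 Established collagen-induced arthritis in female Lewis rats; oral dosing twice daily for 7 days from day 10 after second immunization. Right and left ankle diameters measured by caliper daily, days 9–18; ankle diameter AUC over days 11–18 compared with arthritic vehicle group (ANOVA, p < 0.05). n = 8/treatment group.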

[8] = test system: Rattus norvegicus; assay: Antiarthritic activity in Lewis rat model of Freund's incomplete adjuvant-induced arthritis assessed as inhibition of […] bone formation at 0.3 to 3 mg/kg, po bid administered for 7 days at 12 hrs interval starting from day 10 to day 16 post-immunization by microscopic analysis relative to control; assay type: functional; parameters: scale not given: the % may be the effect or the level left; settings: dose 0.3-3 mg/kg, time 7 day
Outline: (§2)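 Female Lewis rats with established collagen-induced arthritis dosed orally twice daily for 7 days at 0.3, 1 and 3 mg/kg, starting day 10 after second collagen immunization. Joint histopathology scored for pannus formation, cartilage damage, bone resorption and periosteal bone formation; ED50 derived. n = 8/treatment group, n = 4 normal controls.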

[9] = Selectivity index, ratio of IC50 for inhibition of human full length PI3K p110alpha/p85alpha to IC50 for inhibition of human full length PI3K p110delta/p85alpha
[10] = Terminal half life in Sprague-Dawley rat at 1 mg/kg, iv measured over 24 hrs by LC/MS/MS analysis; assay type: ADME, organism-based; settings: in vivo, read-out: beta t1/2 (converted); outline: as §1
[11] = test system: Rattus norvegicus; assay: Antiarthritic activity in po dosed Lewis rat model of Freund's incomplete adjuvant-induced arthritis administered for 7 days at 12 hrs interval starting from day 10 to day 16 post-immunization by microscopic analysis; assay type: functional; settings: 168 h, time 7 day; outline: as §2

Phosphatidylinositol 4,5-bisphosphate 3-kinase catalytic subunit alpha isoform, sequence (P42337 whole entry, canonical isoform): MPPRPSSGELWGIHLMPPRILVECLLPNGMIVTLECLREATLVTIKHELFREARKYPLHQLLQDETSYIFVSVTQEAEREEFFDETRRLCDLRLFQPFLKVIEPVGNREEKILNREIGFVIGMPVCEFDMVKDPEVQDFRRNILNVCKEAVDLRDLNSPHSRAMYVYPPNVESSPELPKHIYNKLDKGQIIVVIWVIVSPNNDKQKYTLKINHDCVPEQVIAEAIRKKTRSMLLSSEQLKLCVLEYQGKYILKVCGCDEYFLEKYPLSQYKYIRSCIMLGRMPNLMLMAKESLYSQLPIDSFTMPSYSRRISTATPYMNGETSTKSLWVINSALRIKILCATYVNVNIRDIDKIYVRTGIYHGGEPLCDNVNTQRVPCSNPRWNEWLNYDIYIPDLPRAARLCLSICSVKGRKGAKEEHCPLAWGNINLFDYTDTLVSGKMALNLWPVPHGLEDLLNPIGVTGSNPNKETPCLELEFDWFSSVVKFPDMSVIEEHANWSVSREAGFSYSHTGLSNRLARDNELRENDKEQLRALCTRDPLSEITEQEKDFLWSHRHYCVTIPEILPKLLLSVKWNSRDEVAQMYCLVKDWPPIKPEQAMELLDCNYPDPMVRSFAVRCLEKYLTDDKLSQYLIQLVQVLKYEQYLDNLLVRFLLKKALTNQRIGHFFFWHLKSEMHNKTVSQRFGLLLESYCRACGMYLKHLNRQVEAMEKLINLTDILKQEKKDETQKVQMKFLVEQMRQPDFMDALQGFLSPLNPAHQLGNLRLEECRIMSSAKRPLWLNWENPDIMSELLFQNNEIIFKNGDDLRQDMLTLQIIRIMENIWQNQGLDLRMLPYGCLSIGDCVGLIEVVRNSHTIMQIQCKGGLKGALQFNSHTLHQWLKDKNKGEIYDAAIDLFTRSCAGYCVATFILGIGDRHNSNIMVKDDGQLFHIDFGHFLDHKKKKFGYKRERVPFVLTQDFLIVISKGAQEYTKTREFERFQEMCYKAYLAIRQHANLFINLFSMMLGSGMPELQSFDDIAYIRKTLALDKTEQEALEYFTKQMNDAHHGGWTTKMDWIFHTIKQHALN

Ratio IC50 [1]: 190 | AUC(0-inf) [2]: 16 µM·h | Vd [3]: 0.83 L/kg | Vd [4]: 1.03 L/kg | EC90 [5]: 21 nM | EC50 [6]: 1170 nM | Ratio IC50 [9]: 750 | half-life [10]: 2.04 h
Structure (SMILES): N#Cc1c(N)nc(N)nc1N[C@H](c1nc2c(F)ccc(Cl)c2c(=O)n1-c1cccnc1)C1CC1 [GS-9901]
Activity [7]: 65% | Activity [8]: 48% | ED50 [11]: 0.6 mg/kg
